# Laboratory results from article PMC5766324 (Pain, 2015).
# Where a SMILES comes first, the peptide text is derived from it. The star is where a group is joined. Myristoyl = CCCCCCCCCCCCCC(=O)*
# What was measured:
# [1] = i.c.v. dosing; previous studies; cited from earlier work
# [2] = cited from earlier work
# [3] = Rotarod performance test; type: in vivo, rat; details: 20 μg/5 μL i.t.; cutoff 180 seconds; n = 5 to 6
# [4] = tested on: Ca2+ currents in sensory neurons; details: cited from earlier work
# [5] = tested on: small-diameter DRG neurons; test: Current clamp, excitability of small-diameter DRG neurons; type: cell-based, rat; details: step of depolarizing current; n = 4 to 6 cells; P < 0.001
# Summary of the method: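 Whole-cell current clamp of acutely dissociated small-diameter DRG neurons at ~23°C. Pipette solution (mM): 140 KCl, 10 NaCl, 1 MgCl2, 1 EGTA, 10 HEPES pH 7.2, 1 ATP-Mg. Cells were held at resting potential (−40 to −62 mV). A 1-s depolarizing current step was set to evoke 6–10 APs under control, and APs were counted before and after adding peptide to the bath. Signals were filtered at 5 kHz and […].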
# [6] = molecular target: CRMP2 (Homo sapiens, UniProt Q16555); test: CRMP2 oligomerization, glutaraldehyde cross-linking and silver-stained SDS-PAGE; type: biochemical; details: 20 μM peptide, 1 mM glutaraldehyde; n = 3
# Summary of the method: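 Bacterially expressed recombinant CRMP2, purified by affinity, anion-exchange and size-exclusion chromatography. About 4.6 μM CRMP2 was preincubated in 100 mM HEPES pH 7.3, 50 mM NaCl, with or without 20 μM peptide, for 15 min at room temperature. Glutaraldehyde (0.1, 1 or 10 mM) was added for 30 min. The reaction was stopped with loading dye and heat, and oligomers were resolved by SDS-PAGE with silver staining.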
# [7] = Carrageenan-induced thermal hypersensitivity; type: in vivo, rat; details: 20 μg/5 μL i.t., 3 hours after carrageenan; tat-CBD3 at 90, 120, 210, 240, 300 minutes; myr-tat-CBD3 at 15, 60, 90, 120, 180 minutes; n = 5–6
# [8] = tested on: CRMP2 phosphorylation; test: Western blot of phospho-CRMP2 in peptide-treated DRG; type: cell-based, rat; details: 20 μM peptide, 2 hours, n = 3–6 wells
# [9] = tested on: Ca2+ currents in sensory neurons; test: Whole-cell voltage clamp, Ca2+ currents in sensory neurons; type: cell-based, rat
# [10] = tested on: CaV2.2; test: Immunocytochemistry, confocal colocalization of CaV2.2 and CRMP2 in DRG; type: cell-based, rat; details: 20 μM peptide
# Summary of the method: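 DRG cultures were grown on poly-D-lysine coverslips in DMEM/F12 with 10% FBS, 5-FDU and uridine at 37°C, 5% CO2. Cells were exposed to vehicle or 20 μM peptide for 5 min, 20 min, 2 h or 48 h, then fixed (4% paraformaldehyde/4% sucrose, 20 min), permeabilized (0.1% Triton X-100) and blocked (3% BSA). Anti-CaV2.2 and anti-CRMP2 were applied overnight at 4°C. Confocal images were background-subtracted, and Pearson and Manders coefficients were computed from raw data.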
# [11] = Paw incision model of postoperative pain; type: in vivo, rat
# Summary of the method: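 Male Sprague-Dawley rats received a plantar incision of the left hind paw under isoflurane. After 24 h of recovery, peptide or vehicle was given spinally. Thermal withdrawal latency (lift or lick; 30-s cutoff) and tactile withdrawal thresholds were measured every 15 min for the first hour, then every 30 min for 4 h.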
# [12] = tested on: Na+ currents, catecholamine A differentiated cell line; details: chronic application, 20 μM overnight; n = 5 to 8 cells
# [13] = molecular target: N-type voltage-gated calcium channel (CaV2.2) (rat (endogenous in spinal cord)) (UniProt Q02294); test: pull-down
# Sequence of N-type voltage-gated calcium channel (CaV2.2) (rat (endogenous in spinal cord)) (Q02294 whole entry): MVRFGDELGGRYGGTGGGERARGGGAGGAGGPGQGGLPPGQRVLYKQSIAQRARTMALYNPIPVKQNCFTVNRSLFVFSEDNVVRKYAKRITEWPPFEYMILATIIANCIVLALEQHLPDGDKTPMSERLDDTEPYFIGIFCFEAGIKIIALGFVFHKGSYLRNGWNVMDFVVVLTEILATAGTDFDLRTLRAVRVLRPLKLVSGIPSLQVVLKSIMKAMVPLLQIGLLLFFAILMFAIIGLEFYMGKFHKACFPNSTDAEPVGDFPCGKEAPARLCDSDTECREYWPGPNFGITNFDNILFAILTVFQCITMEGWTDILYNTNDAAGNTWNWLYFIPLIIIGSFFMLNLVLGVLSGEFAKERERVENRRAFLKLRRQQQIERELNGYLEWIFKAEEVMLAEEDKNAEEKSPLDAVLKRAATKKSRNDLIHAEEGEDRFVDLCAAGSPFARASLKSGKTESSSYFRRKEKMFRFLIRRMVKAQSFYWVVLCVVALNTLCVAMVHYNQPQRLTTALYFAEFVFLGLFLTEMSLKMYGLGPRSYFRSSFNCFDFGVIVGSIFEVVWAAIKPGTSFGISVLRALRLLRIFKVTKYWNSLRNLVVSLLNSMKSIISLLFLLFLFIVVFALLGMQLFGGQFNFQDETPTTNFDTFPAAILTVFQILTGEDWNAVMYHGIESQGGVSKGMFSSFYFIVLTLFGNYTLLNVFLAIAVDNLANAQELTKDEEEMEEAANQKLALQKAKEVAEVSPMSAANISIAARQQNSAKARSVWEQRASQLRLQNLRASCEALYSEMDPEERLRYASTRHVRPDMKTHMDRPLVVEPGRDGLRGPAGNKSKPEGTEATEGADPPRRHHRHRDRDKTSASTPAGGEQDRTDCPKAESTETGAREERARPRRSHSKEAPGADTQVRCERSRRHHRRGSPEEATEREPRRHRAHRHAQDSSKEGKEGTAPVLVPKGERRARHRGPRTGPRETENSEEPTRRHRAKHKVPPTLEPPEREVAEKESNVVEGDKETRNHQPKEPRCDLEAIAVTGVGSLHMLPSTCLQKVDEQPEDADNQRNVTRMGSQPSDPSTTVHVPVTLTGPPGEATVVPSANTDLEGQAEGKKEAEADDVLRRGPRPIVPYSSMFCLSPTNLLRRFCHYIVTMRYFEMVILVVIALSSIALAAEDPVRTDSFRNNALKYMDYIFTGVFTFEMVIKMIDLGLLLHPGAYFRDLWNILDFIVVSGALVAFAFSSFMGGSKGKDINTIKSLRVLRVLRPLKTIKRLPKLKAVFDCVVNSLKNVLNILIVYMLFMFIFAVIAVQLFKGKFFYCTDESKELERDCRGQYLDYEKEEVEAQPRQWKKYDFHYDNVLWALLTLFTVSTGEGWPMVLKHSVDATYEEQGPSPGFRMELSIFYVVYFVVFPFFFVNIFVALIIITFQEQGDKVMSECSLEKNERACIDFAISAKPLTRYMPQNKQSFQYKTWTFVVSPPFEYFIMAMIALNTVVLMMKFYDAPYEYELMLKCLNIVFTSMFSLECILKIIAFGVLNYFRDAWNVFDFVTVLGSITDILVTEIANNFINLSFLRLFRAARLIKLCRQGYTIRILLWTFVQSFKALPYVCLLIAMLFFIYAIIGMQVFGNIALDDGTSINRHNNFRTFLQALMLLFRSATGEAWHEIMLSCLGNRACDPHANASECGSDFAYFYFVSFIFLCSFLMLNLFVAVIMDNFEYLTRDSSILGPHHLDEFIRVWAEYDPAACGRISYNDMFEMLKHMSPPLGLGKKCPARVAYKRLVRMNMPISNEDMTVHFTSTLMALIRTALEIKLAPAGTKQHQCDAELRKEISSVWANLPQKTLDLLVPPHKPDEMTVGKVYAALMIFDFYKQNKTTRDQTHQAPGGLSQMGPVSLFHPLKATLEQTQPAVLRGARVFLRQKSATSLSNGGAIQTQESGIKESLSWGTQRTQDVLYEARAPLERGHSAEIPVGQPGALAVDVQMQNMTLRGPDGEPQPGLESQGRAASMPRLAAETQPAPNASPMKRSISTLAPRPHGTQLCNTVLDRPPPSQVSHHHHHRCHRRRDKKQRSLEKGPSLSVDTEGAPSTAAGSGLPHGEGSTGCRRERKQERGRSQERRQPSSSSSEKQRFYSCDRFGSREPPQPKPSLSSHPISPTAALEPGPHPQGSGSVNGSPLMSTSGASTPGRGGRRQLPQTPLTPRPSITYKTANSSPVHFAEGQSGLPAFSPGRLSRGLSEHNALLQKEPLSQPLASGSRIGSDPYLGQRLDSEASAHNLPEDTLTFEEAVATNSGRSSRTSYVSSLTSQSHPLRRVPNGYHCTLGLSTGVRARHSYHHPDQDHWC
molecule,measurement,setting,value
CN1CC[C@]23c4c5ccc(O)c4O[C@H]2[C@@H](O)C=C[C@H]3[C@H]1C5 [morphine],conditioned place preference,[1],positive condition place preference
ω-conotoxin MVIIA,duration of reduced thermal hypersensitivity and mechanical allodynia,[2]; in vivo,2 to 4 h
same,time of maximal effect,[2]; in vivo,2 h
CC(C)C[C@H](NC(=O)CNC(=O)[C@H](CCCNC(=N)N)NC(=O)[C@@H]1CCCN1C(=O)[C@@H](NC(=O)CNC(=O)[C@H](CCCNC(=N)N)NC(=O)[C@H](CC(C)C)NC(=O)[C@H](CCC(=O)O)NC(=O)[C@H](C)NC(=O)[C@H](CC(C)C)NC(=O)[C@H](CCCNC(=N)N)NC(=O)[C@H](CO)NC(=O)[C@H](CCCNC(=N)N)NC(=O)[C@H](C)NC(=O)[C@H](CCCNC(=N)N)NC(=O)[C@H](CCCNC(=N)N)NC(=O)[C@H](CCCNC(=N)N)NC(=O)[C@H](CCC(N)=O)NC(=O)[C@H](CCCNC(=N)N)NC(=O)[C@H](CCCNC(=N)N)NC(=O)[C@H](CCCCN)NC(=O)[C@H](CCCCN)NC(=O)[C@H](CCCNC(=N)N)NC(=O)CNC(=O)[C@@H](N)Cc1ccc(O)cc1)C(C)C)C(=O)O [tat-CBD3] (H-YGRKKRRQRRRARSRLAELRGVPRGL-OH),average time on rotarod over the course of 300 minutes,[3],180 ± 0 s
NCC1(CC(=O)O)CCCCC1 [gabapentin],"peak effect, reversal of hypersensitivity","[2]; intrathecal, von Frey on incised paw, 60 minutes after injection",~ 19%
same,block of CaV2.2 currents after acute treatments,[4],ineffective in blocking currents
CCCCCCCCCCCCCC(=O)NCC(=O)N[C@@H](Cc1ccc(O)cc1)C(=O)NCC(=O)N[C@@H](CCCNC(=N)N)C(=O)N[C@@H](CCCCN)C(=O)N[C@@H](CCCCN)C(=O)N[C@@H](CCCNC(=N)N)C(=O)N[C@@H](CCCNC(=N)N)C(=O)N[C@@H](CCC(N)=O)C(=O)N[C@@H](CCCNC(=N)N)C(=O)N[C@@H](CCCNC(=N)N)C(=O)N[C@@H](CCCNC(=N)N)C(=O)N[C@@H](C)C(=O)N[C@@H](CCCNC(=N)N)C(=O)N[C@@H](CO)C(=O)N[C@@H](CCCNC(=N)N)C(=O)N[C@@H](CC(C)C)C(=O)N[C@@H](C)C(=O)N[C@@H](CCC(=O)O)C(=O)N[C@@H](CC(C)C)C(=O)N[C@@H](CCCNC(=N)N)C(=O)NCC(=O)N[C@H](C(=O)N1CCC[C@H]1C(=O)N[C@@H](CCCNC(=N)N)C(=O)NCC(=O)N[C@@H](CC(C)C)C(=O)O)C(C)C [myr-tat-CBD3] (Myristoyl-GYGRKKRRQRRRARSRLAELRGVPRGL-OH; C-terminus assumed),number of action potentials (APs),[5],significantly decreased
same,extent of CRMP2 dimer or tetramer,[6],does not alter
same,carrageenan-induced thermal hypersensitivity vs vehicle,[7],significantly attenuated
same,"expression of phosphorylated CRMP2 at sites 522, 509/514, 555",[8],no changes
same,"effect on Ca2+ currents, acute application","[9]; acute application (5–30 minutes), data not shown",unable to inhibit currents
same,inhibition of Ca2+ currents,"[9]; chronic application (~24 hours), 20 μM overnight, n = 14 to 16 cells",~ 40%
same,activation of Ca2+ currents,"[9]; chronic application, 20 μM, Boltzmann fits",no changes
same,"Manders overlap coefficient (MOC), CaV2.2 with CRMP2",[10],0.65
same,"Pearson correlation coefficient (PCC), CaV2.2 with CRMP2",[10],0.60
same,time for which maintenance of thermal and tactile hypersensitivity was blocked,"[11]; 20 μg/5 μL i.t., 24 hours after incision, n = 5",at least 4 hours
same,withdrawal threshold (tactile),"[11]; at 5 hours after i.t. injection, 20 μg/5 μL",~ 11 g
same,duration of reversal of thermal hypersensitivity,[11]; spinal administration after surgery,~ 4 hours
same,effect on Na+ currents,[12],did not affect
myr-tat-CBD3 (peptide),percent inhibition of CaV2.2-CRMP2 binding at 10 μM,[13],> 81%
